Measured values as given in article PMC6318406 (Asian Pacific Journal of Cancer Prevention : APJCP, 2018).
“Also recorded” adds a separate entry of the source. Marks after values point to notes of the source that are not given here.

Columns and labels:
Format in all cases: in vivo, rat
alpha-fetoprotein (AFP) = test: Serum alpha-fetoprotein; conditions: HCC afflicted rats, 50 mg/kg b.wt orally daily for 5 weeks; mean ± SE
Procedure, shortened: (§1)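 Female Wistar rats, 170-200 g, 10/group. HCC induced by oral NDEA in 0.9% saline, 20 mg/kg five times weekly for 4 weeks, then 10 mg/kg five times weekly for 1 week. Saline-dosed healthy and untreated HCC groups. Overnight fast after the last dose. Retro-orbital blood drawn under ether and clotted 45 min at room temperature. Serum spun at 1,800 x g for 15 min at 4°C and stored at -20°C. Rat ELISA kits. Mean ± SE; ANOVA with Tukey test.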

endoglin (ENG) = test: Serum endoglin; conditions: HCC afflicted rats, 50 mg/kg b.wt orally daily for 5 weeks; mean ± SE
Procedure, shortened: as §1

[1] = system: heat shock protein-70 (HSP-70); test: Serum heat shock protein-70; conditions: HCC afflicted rats, 50 mg/kg b.wt orally daily for 5 weeks; mean ± SE
Procedure, shortened: as §1

[2] = system: β-cell leukemia/lymphoma 2 (Bcl-2); test: Serum Bcl-2 by ELISA in NDEA-induced HCC rats; conditions: HCC afflicted rats, 50 mg/kg b.wt orally daily for 5 weeks
Procedure, shortened: as §1

pro-caspase 3 = test: Serum pro-caspase 3 by ELISA in NDEA-induced HCC rats; conditions: HCC afflicted rats, 50 mg/kg b.wt orally daily for 5 weeks
Procedure, shortened: as §1

lipocalin-2 (LCN-2) = test: Serum lipocalin-2; conditions: HCC afflicted rats, 50 mg/kg b.wt orally daily for 5 weeks
Procedure, shortened: as §1

[3] = system: hepatocellular carcinoma (HCC) afflicted rats; test: Histological examination of liver tissue sections; conditions: 50 mg/kg b.wt orally daily for 5 weeks, H and E stain
[4] = Oral pharmacokinetic study in normal rats
[5] = Oral pharmacokinetic study in HCC-induced rats; conditions: serum
Procedure, shortened: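 HCC induced by oral NDEA (20 mg/kg five times weekly for 4 weeks, then 10 mg/kg for 1 week). Rats (n=6) were fasted 12 h, then given one oral 50 mg/kg dose of free or nanocomposite test compound. Serum was sampled 0.083–24 h, spiked with pyrogallol and extracted into ethyl acetate. Measured by C18 HPLC at 280 nm; non-compartmental analysis, ke from terminal log-linear slope, MRT = AUMC/AUC.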

[6] = normal rats, single dose 50 mg/kg p.o., serum
[7] = normal rats, single dose 50 mg/kg p.o., serum, 50 mg/kg

AUMC [4, 6]: 2.03 ± 0.44 µg·mL/h
AUMC last [4, 6]: 1.3 ± 0.13 µg·mL/h
Duration of action ([4]; normal rats, single dose 50 mg/kg p.o., serum concentration-time profile): approximately 1 hr
C max [4, 7]: 1570 ± 108 ng/mL
MRT [4, 7]: 1.063 ± 0.155 h
AUC(0-inf) ([4]; rat, serum, po, 50 mg/kg): 1890 ± 130 ng·h/mL
AUC(0-t) ([4]; rat, serum, po, 50 mg/kg): 1640 ± 45 ng·h/mL
Tmax ([4]; rat, serum, po, 50 mg/kg): 0.46 ± 0.085 h
half-life ([4]; rat, serum, po, 50 mg/kg): 0.62 ± 0.09 h
Cmax ([4]; rat, serum, po, 50 mg/kg, C max, normal rats, single dose 50 mg/kg p.o.): 1590 ng/mL
MRT ([4]; rat, serum, po, 50 mg/kg, MRT, normal rats, single dose 50 mg/kg p.o.): 1.06 h
AUMC last ([5]; HCC-afflicted rats, single dose 50 mg/kg p.o.): 1.55 ± 0.014 µg·mL/h
AUC(0-inf) ([5]; rat, po, 50 mg/kg): 1670 ± 40 ng·h/mL
AUC(0-t) ([5]; rat, po, 50 mg/kg): 1340 ± 194 ng·h/mL
MRT ([5]; rat, po, 50 mg/kg): 1.43 ± 0.34 h
half-life ([5]; rat, po, 50 mg/kg): 1.4 ± 0.32 h
SMILES: O=C(O)c1cc(O)c(O)c(O)c1 [GA, 3,4,5-trihydroxy benzoic acid]
Serum AFP (alpha-fetoprotein (AFP)): 41.19 ± 0.83^b ng/ml
Serum ENG (endoglin (ENG)): 4.16 ± 0.14^b ng/ml
Serum HSP-70 [1]: 43.56 ± 0.8426^b ng/ L
Change in serum Bcl-2 with respect to the HCC group [2]: -32.9%
Change in serum pro-caspase 3 with respect to the HCC group (pro-caspase 3): -60.5%
Change in serum LCN-2 with respect to the HCC group (lipocalin-2 (LCN-2)): -34.8%
Histopathological findings in liver tissue section [3]: markedly recovered the anaplastic changes in the rat liver tissues; also recorded: congestion in the portal vein, multiple newly formed bile ducts and inflammatory cells infiltration in between at the portal area; also recorded: focal aggregations of mononuclear leucocytes inflammatory cells were detected in the hepatic parenchyma
